Reference: ChEMBL document CHEMBL3763092, “Design and synthesis of pyrrolobenzodiazepine-gallic hybrid agents as p53-dependent and -independent apoptogenic signaling in melanoma cells” (Eur J Med Chem, 2016)
Activity calls are given as the source filed them. The rule behind the calls is not given here.

Tests used:
[1] = test system: A-375; assay: Induction of apoptosis in human A375 cells expressing p53 wild type assessed as increase in p53 levels at 0.5 uM after 24 hrs by western blot analysis; format: functional, cell-based
In short: (§1)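 A375 cells were exposed to 0.5 µM for 24 h, and lysates were immunoblotted with specific antibodies (p53, Cdc25c, p-Chk1, Bcl-xL, PARP, caspase-3). GAPDH served as loading control. Three independent experiments.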

[2] = test system: A-375; assay: Induction of apoptosis in human A375 cells expressing p53 wild type assessed as decrease in Bcl-xl levels at 0.5 uM after 24 hrs by western blot analysis; format: functional, cell-based; in short: as §1
[3] = test system: A-375; assay: Induction of apoptosis in human A375 cells expressing p53 wild type assessed as increase in cleaved caspase-3 levels at 0.5 uM after 24 hrs by western blot analysis; format: functional, cell-based; in short: as §1
[4] = test system: A-375; assay: Induction of apoptosis in human A375 cells expressing p53 wild type assessed as increase in cleaved PARP levels at 0.5 uM after 24 hrs by western blot analysis; format: functional, cell-based; in short: as §1
[5] = test system: A-375; assay: Cytotoxicity against human A375 cells expressing p53 wild type assessed as cell viability at 1 uM after 24 hrs by MTT assay; format: functional; details: A-375, 24 h, read-out: Activity
In short: (§2)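 Cells were exposed to compound at 1 µM for 24 h, then growth and viability were read by MTT assay. Media: A375 in DMEM; RPMI7951 and MCF-7 in MEM; A549 in RPMI1640; H1299 in DMEM-F12; all with 10% FCS and penicillin/streptomycin, at 37 °C and 5% CO2. Fibroblasts came from adult foreskin. DMSO stocks were 10 mM.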

[6] = Cytotoxicity against human RPMI7951 cells expressing p53 mutant assessed as cell viability at 1 uM after 24 hrs by MTT assay; format: functional; details: RPMI-7951, 24 h, read-out: Activity; in short: as §2
[7] = test system: MCF7; assay: Cytotoxicity against human MCF7 cells expressing p53 wild type assessed as cell viability at 1 uM after 24 hrs by MTT assay; format: functional; details: MCF7, 24 h, read-out: Activity; in short: as §2
[8] = test system: A549; assay: Cytotoxicity against human A549 cells assessed as cell viability at 1 uM after 24 hrs by MTT assay; format: functional; details: A549, 24 h, read-out: Activity; in short: as §2
[9] = Cytotoxicity against p53 knockout human H1299 cells assessed as cell viability at 1 uM after 24 hrs by MTT assay; format: functional; details: NCI-H1299, 24 h, read-out: Activity; in short: as §2
[10] = Cytotoxicity against human fibroblast cells expressing p53 wild type assessed as cell viability at 1 uM after 24 hrs by MTT assay; format: cell-based; details: read-out: Activity; in short: as §2
[11] = test system: A-375; assay: Induction of reactive oxygen species generation in human A375 cells expressing p53 wild type assessed as increase in intracellular H2O2 level at 0.5 uM after 24 hrs by DCFH-DA staining based fluorescence analysis; format: functional, cell-based
In short: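 A375 cells were treated with 0.5 µM for 0, 12 and 24 h and stained with DCFH-DA to detect intracellular H2O2.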

[12] = test system: A-375; assay: Induction of DNA lesion in human A375 cells expressing p53 wild type assessed as increase in 8-oxoguanine expression at 0.5 uM after 24 hrs by immunohistochemical analysis; format: functional, cell-based
In short: (§3)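 A375 cells on coverslips (1 × 10^4) were treated with 0.5 µM for 24 h. Cells were fixed in 4% formaldehyde for 5 min at 4 °C, permeabilized with 0.5% Triton X-100, and blocked with 5% BSA at 37 °C for 45 min. Primary antibodies were applied for 1 h at RT: mouse anti-p-ATR and anti-p-ATM 1:1000, anti-8-oxoguanine 1:250, COX IV and cytochrome c 1:1000. Secondary antibodies (rhodamine for 8-oxoguanine) followed for 30 min. DAPI counterstain.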

[13] = test system: A-375; assay: Induction of DNA damage in human A375 cells expressing p53 wild type assessed as increase in ATR/ATM activation at 0.5 uM after 24 hrs by immuohistochemistry analysis; format: functional, cell-based; in short: as §3
[14] = test system: A-375; assay: Increase in Chk1 phosphorylation in human A375 cells expressing p53 wild type at 0.5 uM after 24 hrs by western blot analysis; format: functional, cell-based; in short: as §1
[15] = test system: A-375; assay: Decrease in Cdc25c level in human A375 cells expressing p53 wild type at 0.5 uM after 24 hrs by western blot analysis; format: functional, cell-based; in short: as §1
[16] = test system: A-375; assay: Effect on cell cycle distribution in human A375 cells expressing p53 wild type assessed as number of cells at S-phase at 0.5 uM after 24 hrs by FACS analysis (reference value: 13.8 %); format: functional
[17] = test system: A-375; assay: Effect on cell cycle distribution in human A375 cells expressing p53 wild type assessed as number of cells at G2/M phase at 0.5 uM after 24 hrs by FACS analysis (reference value: 12.1 %); format: functional
[18] = test system: A-375; assay: Effect on cell cycle distribution in human A375 cells expressing p53 wild type assessed as number of cells at G0/G1 phase at 0.5 uM after 24 hrs by FACS analysis Rvb = 74.1 %); format: functional
[19] = test system: A-375; assay: Effect on cell cycle distribution in human A375 cells expressing p53 wild type assessed as number of cells at subG1 phase at 0.5 uM after 24 hrs by FACS analysis (reference value: 1 %); format: functional
[20] = test system: A-375; assay: Induction of apoptosis in human A375 cells expressing p53 wild type assessed as increase in p53 mRNA level by RT- qPCR analysis; format: functional, cell-based; details: TDE = time-dependent effect
In short: (§4)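 Quantitative real-time PCR on A375 cells over a time course, measuring p53, bax and bcl-xl mRNA normalized to GAPDH mRNA.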

[21] = test system: A-375; assay: Induction of apoptosis in human A375 cells expressing p53 wild type assessed as increase in bax mRNA level by RT- qPCR analysis; format: functional, cell-based; details: TDE = time-dependent effect; in short: as §4
[22] = test system: A-375; assay: Induction of apoptosis in human A375 cells expressing p53 wild type assessed as decrease in bcl-xl mRNA level by RT- qPCR analysis; format: functional, cell-based; details: TDE = time-dependent effect; in short: as §4
[23] = test system: A-375; assay: Induction of apoptosis in human A375 cells expressing p53 wild type assessed as decrease in mitochondrial membrane potential at 0.5 uM after 12 hrs by DiOC6 dye based flow cytometry; format: functional, cell-based
In short: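 A375 cells were treated with 0.5 µM for 0, 12 and 24 h, labeled with DiOC6 and analyzed by flow cytometry. Three independent experiments.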

[24] = test system: A-375; assay: Induction of apoptosis in human A375 cells expressing p53 wild type assessed as increase release of cytochrome c from mitochondria to cytosol at 0.5 uM after 24 hrs by immunofluorescence analysis; format: functional, cell-based; in short: as §3
[25] = test system: A-375; assay: Induction of apoptosis in human A375 cells expressing p53 wild type assessed as lysosomal H+ concentration at 0.5 uM after 24 and 48 hrs by flow cytometric analysis; format: functional, cell-based
In short: (§5)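 Cells were loaded with LysoTracker Green (75 nM) for 15 min at 37 °C before treatment with 0.5 µM for the indicated times. After washing, mean fluorescence was quantified by flow cytometry. For p53 knockdown, A375 cells (6 × 10^4/well, antibiotic-free DMEM) were transfected with 30 nM tp53 siRNA or non-target siRNA using Lipofectamine RNAiMAX and harvested at 24 h.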

[26] = test system: A-375; assay: Induction of apoptosis in human A375 cells transfected with siRNA p53 assessed as decrease in lysosomal H+ concentration at 0.5 uM after 24 and 48 hrs by flow cytometric analysis; format: functional, cell-based; in short: as §5
[27] = test system: RPMI-7951; assay: Induction of apoptosis in human RPMI7951 cells expressing p53 mutant assessed as decrease in lysosomal H+ concentration at 0.5 uM after 24 and 48 hrs by flow cytometric analysis; format: functional, cell-based; in short: as §5
[28] = test system: RPMI-7951; assay: Induction of apoptosis in human RPMI7951 cells expressing p53 mutant assessed as increased release of cathepsin D to cytosol at 0.5 uM by immunofluorescent staining analysis; format: functional, cell-based
In short: (§6)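 RPMI7951 cells on coverslips (1 × 10^4) were treated with 0.5 µM for 24 h. Immunofluorescence steps: fixation in 4% formaldehyde, permeabilization with 0.5% Triton X-100, blocking with 5% BSA. Primary antibodies: rabbit anti-cathepsin D and mouse anti-LAMP-1 at 1:500, cytochrome c and COX IV at 1:1000, 1 h at RT. Secondary antibodies for 30 min. DAPI counterstain.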

[29] = test system: RPMI-7951; assay: Induction of apoptosis in human RPMI7951 cells expressing p53 mutant assessed as increased release of cytochrome c to cytosol at 0.5 uM by immunofluorescent staining analysis; format: functional, cell-based; in short: as §6
[30] = test system: RPMI-7951; assay: Induction of apoptosis in human RPMI7951 cells expressing p53 mutant assessed as PARP cleavage at 0.5 uM after 24 hrs by western blot analysis; format: functional, cell-based
[31] = test system: A-375; assay: Cytotoxicity against human A375 cells expressing p53 wild type assessed as colony formation at 0.5 uM after 10 days by SRB assay; format: functional, cell-based
In short: (§7)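 Cells were seeded at 100 per well and treated from the second day. Medium containing 0.5 µM agent was renewed every 3 days. After 10 days of treatment, colonies were stained with SRB and photographed. Three independent experiments.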

[32] = test system: RPMI-7951; assay: Cytotoxicity against human RPMI7951 expressing p53 mutant cells assessed as colony formation at 0.5 uM after 10 days by SRB assay; format: functional, cell-based; in short: as §7

COc1cc2c(cc1OCCCOc1cc(OC)c(OC)c(OC)c1)N=C[C@@H]1CCCN1C2=O
Activity [1]: Active | Activity [2]: Active | Activity [3]: Active | Activity [4]: Active | viability at 1 µM [5]: 69.7% | viability at 1 µM [6]: 59.5% | viability at 1 µM [7]: 51.7% | viability at 1 µM [8]: 88.7% | viability at 1 µM [9]: 71.9% | viability at 24 h, 1 µM [10]: 97.3%

COc1cc2c(cc1OCCCCCOc1cc(OC)c(OC)c(OC)c1)N=C[C@@H]1CCCN1C2=O
Activity [11]: Active | Activity [12]: Active | Activity [13]: Active | Activity [14]: Active | inhibition [15]: Active | Activity [16]: 37% | Activity [17]: 4.2% | Activity [18]: 45.8% | Activity [19]: 16% | Activity [1]: Active | Activity [2]: Active | Activity [3]: Active | Activity [4]: Active | Activity [20]: tde | Activity [21]: tde | Activity [22]: tde | Activity [23]: Active | Activity [24]: Active | Activity [25]: inactive | Activity [26]: Active | Activity [27]: Active | Activity [28]: Active | Activity [29]: Active | Activity [30]: Active | viability at 1 µM [5]: 37.7% | viability at 1 µM [6]: 64.6% | viability at 1 µM [7]: 55% | viability at 1 µM [8]: 78% | viability at 1 µM [9]: 69.4% | viability at 24 h, 1 µM [10]: 111% | inhibition [31]: Active | inhibition [32]: Active

COc1cc2c(cc1OCCCCCNC(=O)c1cc(OC)c(OC)c(OC)c1)N=C[C@@H]1CCCN1C2=O
viability at 1 µM [5]: 74.7% | viability at 1 µM [6]: 111% | viability at 1 µM [7]: 101% | viability at 1 µM [8]: 96.8% | viability at 1 µM [9]: 96.9% | viability at 24 h, 1 µM [10]: 98.7%

COc1cc2c(cc1OCCCCCCOc1cc(OC)c(OC)c(OC)c1)N=C[C@@H]1CCCN1C2=O
Activity [1]: Active | Activity [2]: Active | Activity [3]: Active | Activity [4]: Active | viability at 1 µM [5]: 84.8% | viability at 1 µM [6]: 55.9% | viability at 1 µM [7]: 79% | viability at 1 µM [8]: 101% | viability at 1 µM [9]: 90.2% | viability at 24 h, 1 µM [10]: 93.4%

COc1cc2c(cc1OCCCNC(=O)c1cc(OC)c(OC)c(OC)c1)N=C[C@@H]1CCCN1C2=O
viability at 1 µM [5]: 82.6% | viability at 1 µM [6]: 97.7% | viability at 1 µM [7]: 94.6% | viability at 1 µM [8]: 96.1% | viability at 1 µM [9]: 96.4% | viability at 24 h, 1 µM [10]: 101%

COc1cc2c(cc1OCCCCCCNC(=O)c1cc(OC)c(OC)c(OC)c1)N=C[C@@H]1CCCN1C2=O
viability at 1 µM [5]: 86.5% | viability at 1 µM [6]: 69.6% | viability at 1 µM [7]: 95.4% | viability at 1 µM [8]: 101% | viability at 1 µM [9]: 92.4% | viability at 24 h, 1 µM [10]: 94.9%

COc1cc2c(cc1OCCCCNC(=O)c1cc(OC)c(OC)c(OC)c1)N=C[C@@H]1CCCN1C2=O
viability at 1 µM [5]: 79.5% | viability at 1 µM [6]: 83% | viability at 1 µM [7]: 96.3% | viability at 1 µM [8]: 100% | viability at 1 µM [9]: 95% | viability at 24 h, 1 µM [10]: 98.2%
